Screening data as filed in PubChem BioAssay.
Platelet DG rel: modulates dense granule release in human platelets; 0.22% of 300,000 active; AID 1663; human platelet-rich plasma, SFLLRN dense granule ATP release, luminescence; inhibition, %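 (compounds screened at 7.5 µM in platelet-rich plasma)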;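 active = mean replicate score, as percent of positive control, at or above 50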
TRPC4 block: inhibitors of mouse TRPC4 channel; 0.39% of 300,000 active; B-score at 10 µM; Q9QUQ5; HEK293 TRPC4beta/mu-opioid, DAMGO-evoked Fluo4 calcium flux; stronger effect = lower value;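 active = B-score over 3 SD under the library average, no early fluorescence shift, positive overall ratio signal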
Target sequence (Q9QUQ5 whole entry, looked up): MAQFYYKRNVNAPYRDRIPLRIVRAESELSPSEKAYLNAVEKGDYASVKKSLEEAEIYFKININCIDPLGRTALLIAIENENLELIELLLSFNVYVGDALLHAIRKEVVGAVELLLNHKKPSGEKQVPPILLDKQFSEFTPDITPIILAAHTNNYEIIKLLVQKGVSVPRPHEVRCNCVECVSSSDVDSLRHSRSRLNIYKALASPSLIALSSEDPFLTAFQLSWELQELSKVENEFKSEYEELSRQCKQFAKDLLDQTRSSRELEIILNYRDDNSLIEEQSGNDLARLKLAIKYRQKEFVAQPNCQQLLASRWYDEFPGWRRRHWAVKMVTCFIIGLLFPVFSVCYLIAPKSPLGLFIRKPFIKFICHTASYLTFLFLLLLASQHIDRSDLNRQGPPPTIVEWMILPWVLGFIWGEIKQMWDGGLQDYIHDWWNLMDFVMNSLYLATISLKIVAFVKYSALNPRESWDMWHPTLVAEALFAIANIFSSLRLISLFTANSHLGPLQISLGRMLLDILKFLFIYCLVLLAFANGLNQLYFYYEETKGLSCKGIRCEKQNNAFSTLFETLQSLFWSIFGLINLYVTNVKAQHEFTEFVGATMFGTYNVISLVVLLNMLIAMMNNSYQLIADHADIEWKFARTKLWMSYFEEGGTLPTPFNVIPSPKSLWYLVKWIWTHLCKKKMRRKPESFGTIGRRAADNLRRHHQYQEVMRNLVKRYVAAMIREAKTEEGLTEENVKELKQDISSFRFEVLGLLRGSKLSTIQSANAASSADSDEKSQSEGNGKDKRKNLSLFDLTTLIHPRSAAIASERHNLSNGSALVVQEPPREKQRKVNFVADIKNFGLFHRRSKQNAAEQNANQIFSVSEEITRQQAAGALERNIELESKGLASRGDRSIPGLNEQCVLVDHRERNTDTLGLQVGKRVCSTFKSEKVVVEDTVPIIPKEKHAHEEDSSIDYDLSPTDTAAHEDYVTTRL
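Test system – stable TRPC4beta/mu-opioid receptor HEK293 cells · Probe or stimulus – DAMGO, a submaximal dose followed by a maximal one · Dosing – one concentration per compound · Signal – Fluo4 calcium fluorescence by kinetic imaging, 5 s 1 Hz baseline · Evaluation – per-well B score of integrated baseline-normalized Fluo4 ratio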
TRPC6 inhibitor: mouse TRPC6 channel inhibition. AID 2553. HEK293-TRPC6, membrane potential dye, ACh-evoked depolarization; stronger effect = lower value. Q61143. 1.1% of 310,000 active. B-score at 10 µM;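 active = B-score under library mean minus 3 SD, initial fluorescence not abnormally high, positive integrated signal ratio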;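 note: B-score derived from integrated fluorescence ratio over the kinetic read; more negative B-score means stronger inhibition of depolarization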
TRPC6 act: activates the mouse TRPC6 cation channel. B-score at 10 µM. HEK293-TRPC6 membrane potential dye fluorescence; stronger effect = higher value. Q61143. 0.13% of 310,000 active;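 active = B-score of the integrated fluorescence ratio above library mean plus 3 SD, and starting fluorescence ratio within library mean plus 5 SD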;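 note: higher score means more depolarization so channel activation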
TRPC4 agonist: activators of mouse TRPC4 channel | Q9QUQ5 | HEK293 TRPC4beta/mu-opioid, Fluo4 calcium fluorescence; stronger effect = higher value | B-score at 10 µM | 0.49% of 310,000 active;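 active = B-score above 5 SD of library B-scores, and initial fluorescence ratio not above library mean plus 5 SD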;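 note: positive B-score marks a calcium rise read as TRPC4 activation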
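Assay system: HEK293 cells stably co-expressing mouse TRPC4beta and mu-opioid receptor / Timing: Fluo4 dye loading 45 min at room temperature, 110 s recording / Signal: Fluo4 calcium-sensitive dye fluorescence, kinetic, 1 Hz baseline / Read-out: integrated baseline-normalised fluorescence ratio, converted to per-well B score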
TRPC4 PAM: TRPC4 (mouse) allosteric potentiation | B-score at 10 µM | HEK293 TRPC4beta/mu-opioid, DAMGO EC20, Fluo-4 Ca2+ flux; stronger effect = higher value | Q9QUQ5 | AID 2227 | 0.42% of 310,000 active;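 active = B-score of calcium response area above 5 SD of library B-scores, with initial fluorescence ratio within 5 SD of library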;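 note: B-score of integrated fluorescence ratio over time as area under calcium response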
TRPC4 spec 2: second check of whether TRPC6 inhibitors also affect mouse TRPC4. inhibition, % at 10 µM. shares compounds with TRPC6 inhibitor. HEK293 TRPC4/MOR, membrane potential dye fluorescence; channel activated by saturating DAMGO dose. 42% of 920 active;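 active = compounds whose fluorescence signal differed from control wells by over 3 SD, either direction, in both duplicate plates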
TRPC4 spec: tests whether TRPC6 inhibitors also affect mouse TRPC4. shares compounds with TRPC6 inhibitor. HEK293 TRPC4/mu-opioid, membrane potential fluorescence. activity change, negative = inhibition, % at 10 µM. 61% of 920 active;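 active = rise or fall in signal beyond 3 SD of buffer-only wells in both replicate plates, either sign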;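 note: integrated kinetic ratio of fluorescence range over baseline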
HEK293 MPD ctr 2-1: parental HEK293 nonspecific activity of TRPC6 inhibitors, second screen; shares compounds with TRPC6 inhibitor; parental HEK293 membrane potential dye fluorescence; maximal acetylcholine challenge after compound addition; signal change vs control, % at 10 µM; 31% of 920 active; AID 2779;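 active = membrane potential signal moving either way by over 3 SD of the maximum-effect control, in both duplicate plates, meaning non-specific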
HEK293 MPD ctr-1: checks TRPC6 inhibitor effects in parental HEK293 cells | membrane potential signal change, % at 10 µM | 60% of 920 active | shares compounds with TRPC6 inhibitor | parental HEK293 membrane potential dye fluorescence;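 active = membrane potential signal shifting up or down by more than 3 SD of buffer-only wells, on both duplicate plates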
HEK293 MPD ctr-2: parental HEK293 nonspecific activity of TRPC6 modulators | shares compounds with TRPC6 inhibitor | membrane potential dye fluorescence | membrane potential signal change, % at 10 µM | 51% of 2,400 active;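 active = membrane potential signal moves up or down beyond 5 SD from buffer-only wells, on both duplicate plates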
HEK293 MPD ctr 2-2: parental HEK293 nonspecific activity of TRPC6 modulators, second screen; membrane potential dye fluorescence; after compound, maximal acetylcholine stimulation; AID 488926; shares compounds with TRPC6 inhibitor; inhibition, % at 10 µM; 14% of 2,400 active;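 active = membrane potential signal drops by more than 5 SD from the mean control signal, in both duplicate plates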;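 note: plate controls were acetylcholine ECmax control wells for no effect and buffer only wells for full effect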
TRPC4/MOR mod: tests whether TRPC6 modulators also affect mouse TRPC4 | percent change from control (negative = decrease, positive = increase), % at 10 µM | 69% of 2,400 active | HEK293 TRPC4/mu-opioid, membrane potential fluorescence | shares compounds with TRPC6 inhibitor;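 active = membrane potential signal moved up or down beyond 5 SD of buffer control wells, in both duplicate plates, actives on both sides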;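 note: plate controls were assay buffer wells for no effect and DAMGO maximal-effect wells for full effect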
TRPC4 ctr inh 2: mouse TRPC4 off-target activity of TRPC6 modulators, second screen. shares compounds with TRPC6 inhibitor. HEK293 TRPC4/mu-opioid, membrane potential dye fluorescence; stimulated with maximal-effect DAMGO. inhibition, % at 10 µM. 55% of 2,400 active;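 active = drop in membrane potential signal beyond 5 SD of the control wells in both duplicate plates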;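 note: TRPC4 counter screen for TRPC6 hits run under conditions tuned for TRPC6 not TRPC4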
TRPC6 inh conf: confirmation of mouse TRPC6 inhibitors. 43% of 3,300 active. inhibition, % at 10 µM. shares compounds with TRPC6 inhibitor. HEK293-TRPC6, membrane potential dye, ACh-evoked depolarization;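 active = fluorescence ratio falls more than 5 SD below the full-stimulation control mean, in both duplicate runs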;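 note: integrated fluorescence ratio of peak minus minimum over baseline after agonist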
TRPC6 act confirm: mouse TRPC6 activator confirmation; activation, % at 10 µM; shares compounds with TRPC6 inhibitor; HEK293-TRPC6 membrane potential dye fluorescence, FDSS; 11% of 2,800 active;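 active = ratio signal rise beyond 5 SD above unstimulated control wells' mean, seen in both duplicate runs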;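 note: plate controls were buffer EC0 wells for no effect and acetylcholine ECmax response for full effect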
The depositor's hits bear a star. Only some compounds are listed: those with a hit (about 2.5% of all), similar ones and a draw of the others.

How did S=C(NN=C(C1CC1)C1CC1)Nc1ccccc1 do in these assays?
Platelet DG rel: 7.3; TRPC4 block: inactive; TRPC6 inhibitor: inactive; TRPC6 act: inactive; TRPC4 agonist: inactive; TRPC4 PAM: inactive

What do the screens show for `CN1CCN(CCCNC(=O)c2ccc3c(c2)N(Cc2ccccc2)CCS3)CC1`?
Platelet DG rel: -6.8; TRPC4 block: inactive; TRPC6 inhibitor: -7.93*; TRPC6 act: inactive; TRPC4 agonist: inactive; TRPC4 PAM: inactive; TRPC4 spec 2: 62.5%*; TRPC4 spec: inactive; HEK293 MPD ctr 2-1: inactive; HEK293 MPD ctr-1: inactive; TRPC6 inh conf: inactive; TRPC6 act confirm: inactive

Results for CCN(CC)CCNC(=O)c1ccc(NC(=O)C2CCN(S(=O)(=O)c3ccc4c(c3)OCCO4)CC2)cc1 ?
Platelet DG rel: 12.4; TRPC4 block: inactive; TRPC6 inhibitor: inactive; TRPC6 act: inactive; TRPC4 agonist: inactive; TRPC4 PAM: inactive

Results for OCCCNc1ncnc2sc3c(c12)CCN(Cc1ccccc1)C3 ?
Platelet DG rel: 10.9; TRPC4 block: inactive; TRPC6 inhibitor: -5.96*; TRPC6 act: inactive; TRPC4 agonist: inactive; TRPC4 PAM: inactive; HEK293 MPD ctr-2: -137.0%*; HEK293 MPD ctr 2-2: inactive; TRPC4/MOR mod: -38.0%*; TRPC4 ctr inh 2: inactive; TRPC6 inh conf: inactive; TRPC6 act confirm: inactive

Results for COc1ccc(-c2[nH]ncc2-c2ccc(Cl)cc2)c(O)c1 ?
Platelet DG rel: -1.3; TRPC4 block: inactive; TRPC6 inhibitor: inactive; TRPC6 act: inactive; TRPC4 agonist: inactive; TRPC4 PAM: inactive

How did CC(C)OCC(O)CCc1n[nH]c(=S)n1-c1ccccc1 (stereo unspecified) do in these assays?
Platelet DG rel: -4.4; TRPC4 block: inactive; TRPC6 inhibitor: inactive; TRPC6 act: inactive; TRPC4 agonist: inactive; TRPC4 PAM: inactive

Results for CCn1c(/C=C/Nc2ccccc2)[n+](CC)c2ccc(Cl)cc21 ?
Platelet DG rel: -1.7; TRPC4 block: inactive; TRPC6 inhibitor: -5.24*; TRPC6 act: inactive; TRPC4 agonist: inactive; TRPC4 PAM: inactive; HEK293 MPD ctr-2: -186.5%*; HEK293 MPD ctr 2-2: inactive; TRPC4/MOR mod: -34.5%*; TRPC4 ctr inh 2: 56.0%*; TRPC6 inh conf: 50.5%*; TRPC6 act confirm: inactive

What do the screens show for `CCOC(=O)CCn1nc(-c2ccc(C)cc2)c2ccccc2c1=O`?
Platelet DG rel: -4.7; TRPC4 block: inactive; TRPC6 inhibitor: -5.55*; TRPC6 act: inactive; TRPC4 agonist: inactive; TRPC4 PAM: inactive; HEK293 MPD ctr-2: 179.5%*; HEK293 MPD ctr 2-2: inactive; TRPC4/MOR mod: 41.5%*; TRPC4 ctr inh 2: inactive; TRPC6 inh conf: 53.5%*

How did COc1cc(/C=C(/C#N)C(=O)NC(C)c2ccccc2)cc(OC)c1O (stereo unspecified) do in these assays?
Platelet DG rel: -3.2; TRPC4 block: inactive; TRPC6 inhibitor: -5.26*; TRPC6 act: inactive; TRPC4 agonist: inactive; TRPC4 PAM: inactive; HEK293 MPD ctr-2: 415.0%*; HEK293 MPD ctr 2-2: inactive; TRPC4/MOR mod: 48.5%*; TRPC4 ctr inh 2: 29.0%*; TRPC6 inh conf: 51.0%*

What do the screens show for `O=C(CC(c1ccccc1)c1ccccc1O)N1CCCCC1` (stereo unspecified)?
Platelet DG rel: -7.4; TRPC4 block: inactive; TRPC6 inhibitor: -6.35*; TRPC6 act: inactive; TRPC4 agonist: inactive; TRPC4 PAM: inactive; HEK293 MPD ctr-2: inactive; HEK293 MPD ctr 2-2: inactive; TRPC4/MOR mod: inactive; TRPC4 ctr inh 2: inactive; TRPC6 inh conf: inactive

Results for CC(C)Cc1nnc(NC(=O)CCC(=O)N2CC(C)CC(C)C2)s1 (stereo unspecified) ?
Platelet DG rel: 25.1; TRPC4 block: inactive; TRPC6 inhibitor: inactive; TRPC6 act: inactive; TRPC4 agonist: inactive; TRPC4 PAM: inactive

How did COc1ccc(NC(=S)NNc2ccc([N+](=O)[O-])cc2S(=O)(=O)Nc2ccc(C)cc2C)cc1 do in these assays?
Platelet DG rel: -11.5; TRPC4 block: inactive; TRPC6 inhibitor: -6.78*; TRPC6 act: inactive; TRPC4 agonist: inactive; TRPC4 PAM: inactive; TRPC4 spec 2: inactive; TRPC4 spec: inactive; HEK293 MPD ctr 2-1: inactive; HEK293 MPD ctr-1: inactive; TRPC6 inh conf: inactive; TRPC6 act confirm: inactive

How did Cc1ccc(-c2nc(C)sc2CC(=O)OCC(=O)Nc2cccc([N+](=O)[O-])c2)cc1 do in these assays?
Platelet DG rel: 3.1; TRPC4 block: inactive; TRPC6 inhibitor: inactive; TRPC6 act: inactive; TRPC4 agonist: inactive; TRPC4 PAM: inactive

What do the screens show for `CCN(CC(=O)NCc1ccc(Cl)cc1)C(=O)CN1C(=O)NC(CC)(c2ccccc2)C1=O` (stereo unspecified)?
Platelet DG rel: 7.8; TRPC4 block: inactive; TRPC6 inhibitor: inactive; TRPC6 act: inactive; TRPC4 agonist: inactive; TRPC4 PAM: inactive
